As a reminder, the IC50 is the midpoint of a concentration-inhibition curve. As usually defined, the solubility is how much of the substance goes into solution per volume.

The results in this text go back to ChEMBL document CHEMBL3593245 (J Med Chem, 2015).

The target in series [1] is T1, Rap guanine nucleotide exchange factor 4 (Mus musculus) (UniProt Q9EQZ6).
T1 sequence (whole entry): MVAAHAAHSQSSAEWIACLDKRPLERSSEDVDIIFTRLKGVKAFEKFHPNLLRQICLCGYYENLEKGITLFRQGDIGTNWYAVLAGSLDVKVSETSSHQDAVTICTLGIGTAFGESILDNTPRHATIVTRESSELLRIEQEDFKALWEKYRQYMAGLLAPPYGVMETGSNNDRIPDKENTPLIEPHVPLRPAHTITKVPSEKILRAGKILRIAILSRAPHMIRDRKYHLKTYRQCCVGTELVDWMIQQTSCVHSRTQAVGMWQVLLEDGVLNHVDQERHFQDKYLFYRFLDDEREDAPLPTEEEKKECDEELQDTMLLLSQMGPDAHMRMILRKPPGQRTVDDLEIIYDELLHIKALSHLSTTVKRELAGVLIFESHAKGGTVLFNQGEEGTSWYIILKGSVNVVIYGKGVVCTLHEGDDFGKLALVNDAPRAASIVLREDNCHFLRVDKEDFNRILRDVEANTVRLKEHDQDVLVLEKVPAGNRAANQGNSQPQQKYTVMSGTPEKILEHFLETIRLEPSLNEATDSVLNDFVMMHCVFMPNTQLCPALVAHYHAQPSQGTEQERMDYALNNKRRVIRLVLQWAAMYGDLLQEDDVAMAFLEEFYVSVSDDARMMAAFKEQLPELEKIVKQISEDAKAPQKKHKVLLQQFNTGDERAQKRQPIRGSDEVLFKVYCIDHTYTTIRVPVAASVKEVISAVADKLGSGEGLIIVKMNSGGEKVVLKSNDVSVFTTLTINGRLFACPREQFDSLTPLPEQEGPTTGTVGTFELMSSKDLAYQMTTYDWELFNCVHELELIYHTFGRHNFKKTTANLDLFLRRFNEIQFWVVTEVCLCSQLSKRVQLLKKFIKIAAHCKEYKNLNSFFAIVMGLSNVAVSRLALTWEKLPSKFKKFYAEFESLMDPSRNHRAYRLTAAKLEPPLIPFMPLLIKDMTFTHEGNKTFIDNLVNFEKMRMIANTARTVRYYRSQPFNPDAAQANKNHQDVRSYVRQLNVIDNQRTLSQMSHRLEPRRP
Briefly: Ratio of cAMP IC50 to compound IC50 for displacement of 8-NBD-cAMP from mouse recombinant EPAC2 by fluorescence assay.

For series [2], the target named is T2, Rap guanine nucleotide exchange factor 4 (Mus musculus, UniProt Q9EQZ6).
T2 sequence (Q9EQZ6 whole entry): T1 sequence (whole entry)
Put plainly: Displacement of 8-NBD-cAMP from mouse recombinant EPAC2 by fluorescence assay.

Series [3] has as its target T3, Rap guanine nucleotide exchange factor 3 (Homo sapiens, UniProt O95398).
T3 sequence (O95398 whole entry): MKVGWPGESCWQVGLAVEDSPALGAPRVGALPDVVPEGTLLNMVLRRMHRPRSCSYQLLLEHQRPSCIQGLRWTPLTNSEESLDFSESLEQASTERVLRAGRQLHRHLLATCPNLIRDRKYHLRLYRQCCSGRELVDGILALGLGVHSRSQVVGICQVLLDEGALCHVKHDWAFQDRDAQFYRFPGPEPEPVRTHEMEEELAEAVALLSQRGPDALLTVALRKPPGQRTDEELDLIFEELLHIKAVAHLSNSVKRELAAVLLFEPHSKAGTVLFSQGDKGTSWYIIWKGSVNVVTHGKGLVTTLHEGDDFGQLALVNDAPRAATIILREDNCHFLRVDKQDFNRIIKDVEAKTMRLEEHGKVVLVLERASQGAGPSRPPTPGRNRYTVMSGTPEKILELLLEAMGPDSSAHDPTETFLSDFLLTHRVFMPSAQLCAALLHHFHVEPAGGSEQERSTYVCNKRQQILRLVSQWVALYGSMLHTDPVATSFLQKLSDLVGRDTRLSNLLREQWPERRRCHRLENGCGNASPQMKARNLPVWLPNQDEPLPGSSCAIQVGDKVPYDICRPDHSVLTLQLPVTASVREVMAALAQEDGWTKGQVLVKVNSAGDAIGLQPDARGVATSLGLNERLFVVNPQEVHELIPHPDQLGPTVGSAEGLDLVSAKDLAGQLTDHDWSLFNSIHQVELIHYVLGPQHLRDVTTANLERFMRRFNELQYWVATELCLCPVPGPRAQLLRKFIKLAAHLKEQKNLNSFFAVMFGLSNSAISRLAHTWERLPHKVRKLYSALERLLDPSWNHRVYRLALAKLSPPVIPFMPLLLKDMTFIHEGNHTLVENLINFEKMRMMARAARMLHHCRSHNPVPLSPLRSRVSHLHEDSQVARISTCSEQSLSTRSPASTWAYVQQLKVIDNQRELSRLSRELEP
Put plainly: Antagonist activity at EPAC1 (unknown origin) assessed as cAMP-induced guanine nucleotide exchange factor activity.

The target of series [4] is T3, Rap guanine nucleotide exchange factor 3. Briefly: Antagonist activity at human recombinant EPAC1 assessed as inhibition of Rap1b-bGDP exchange activity.
Series [5] in a line: […] solubility of the compound in water after 24 hrs by HPLC analysis. It counts as physicochemical. As to conditions: for solubility: buffer, 24 h; call rule not given here.
Series [6] can be described thus: […] solubility of the compound in ethanol after 24 hrs by HPLC analysis. In kind it is physicochemical. The method in brief: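 10–15 mg of solid added to 0.1–0.6 mL ethanol, shaken 24 h at 25 °C, then centrifuged and filtered. Supernatant (5 μL) injected on C18 reverse-phase HPLC with UV detection at 270 and 254 nm. Quantified by one-point calibration against standards of known concentration.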

Values after ≈ are worked out from the molar mass of the structure shown. A value given as a limit tells only on which side of the number the result lay.

With `CC(C)(C)c1cc(C(=O)/C(C#N)=N/Nc2ccccc2Cl)no1`, the Ratio IC50 in series [1] worked out at 1.1.

Consider `CC(C)(C)c1cc(C(=O)/C(C#N)=N/Nc2cccc(Cl)c2Cl)no1`, for which, in series [1], the Ratio IC50 was 0.9.

Regarding `Cc1cc(NC(=O)/C(C#N)=N/Nc2cccc(Cl)c2)no1`, the IC50 result in series [2] is on record as “Not Active”.

In the case of `CC(C)(C)c1cc(C(=O)/C(C#N)=N/Nc2cccc(Cl)c2)no1`, the IC50 in series [3] and in series [4] was 10.8 µM each time. The solubility at 24 h came to 0.018 mM (≈ 5.95 µg/mL) in series [5] (water) and 45.3 mM (≈ 15000 µg/mL) in series [6].

For the compound `CC(C)(C)c1cc(C(=O)/C(C#N)=N/Nc2cc(F)c(F)c(F)c2)no1`, the IC50 in series [4] turned out to be 8.9 µM. This compound also yielded a solubility in series [5] of 0.216 mM (≈ 75.7 µg/mL). Further, the solubility at 24 h in series [6] was determined as 81.6 mM (≈ 28600 µg/mL).

`N#C/C(=N\Nc1cccc(Cl)c1)C(=O)c1cc(C2CC2)on1`: the IC50 in series [2] (read-out: IC50) came out at 60 µM.

For `CC(C)(C)c1cc(C(=O)/C(C#N)=N/Nc2ccccc2)no1`, in series [1], the Ratio IC50 was 0.5.

On to `CCOC(=O)c1cccc(N/N=C(\C#N)C(=O)c2cc(C(C)(C)C)on2)c1`, for which the IC50 in series [2] (read-out: IC50) was found to be 71.4 µM.

On to `CC(C)(C)c1cc(C(=O)/C(C#N)=N/Nc2cccc(CO)c2)no1`, for which the IC50 result in series [2] was “Not Active”.

Take `CC(C)(C)c1cc(NC(=O)/C(C#N)=N/Nc2cccc(Cl)c2)no1`: the IC50 entry in series [2] was “Not Active”.

For `N#C/C(=N\Nc1cccc(Cl)c1)C(=O)c1cc(C2CCCCC2)on1`, in series [2] (read-out: IC50), the IC50 was determined as 11.3 µM. Besides, the Ratio IC50 in series [1] amounted to 2.8.

On to `CC(C)(C)c1cc(C(=O)N/N=C/c2cccc(Cl)c2)no1`, for which the IC50 result in series [2] is “Not Active”.

For the compound `CC(C)(C)c1cc(C(=O)/C(C#N)=N/Nc2cc(Cl)c(Cl)c(Cl)c2)no1`, the IC50 worked out at 0.9 µM in series [2] (read-out: IC50) and 2.4 µM in series [4]. In addition, in series [5], the solubility amounted to 0.0318 mM (≈ 12.7 µg/mL). The compound further yielded a solubility at 24 h in series [6] of 10.9 mM (≈ 4360 µg/mL).

For `CC(C)(C)c1cc(-c2n[nH]c(N)c2/N=N/c2cccc(Cl)c2)no1`, in series [2], the IC50 result is recorded as “Not Active”.

For `CC(C)(C)c1cc(C(=O)/C(C#N)=N/Nc2ccc(Cl)cc2)no1`, the Ratio IC50 in series [1] was found to be 1.2.

Regarding `CC(C)(C)c1cc(C(=O)/C(C#N)=N/Nc2cc(Cl)ccc2Cl)no1`, in series [1], the Ratio IC50 was 4.4.

As to `CC(C)(C)c1cc(NC(=O)c2cccc(Cl)c2)no1`, the IC50 entry in series [2] is “Not Active”.

On to `CC(C)(C)c1cc(C(=O)/C(C#N)=N/Nc2cccc([N+](=O)[O-])c2)no1`, for which the IC50 in series [2] (read-out: IC50) worked out at 31.3 µM. In addition, the Ratio IC50 in series [1] was found to be 1.

As to `CC(C)(C)c1cc(C(=O)/C(C#N)=N/Nc2cccc(C#N)c2)no1`, in series [2] (read-out: IC50), the IC50 stood at 67.8 µM.

For `Cc1cc(C(=O)/C(C#N)=N/Nc2cccc(Cl)c2)no1`, the IC50 entry in series [2] is “Not Active”.

As for `CC(C)(C)c1cc(NC(=O)Nc2cccc(Cl)c2)no1`, the IC50 result in series [2] was “Not Active”.

Take `CC(C)(C)c1cc(C(=O)/C(C#N)=N/Nc2ccc(F)c(Cl)c2)no1`: the IC50 was 2.7 µM in series [2] (read-out: IC50) and 7.8 µM in series [4]. Further, the Ratio IC50 in series [1] stood at 11.9. Besides, in series [5], the solubility came to 0.2368 mM (≈ 82.6 µg/mL). Also, the concentration in solution in series [6] (solubility at 24 h) came to 23.5 mM (≈ 8200 µg/mL).

Turning to `CC(C)(C)c1cc(C(=O)/C(C#N)=N/Nc2ccc(Cl)c(Cl)c2)no1`, the Ratio IC50 in series [1] was 10.7.

On to `CC(C)(C)c1cc(C(=O)/C(C#N)=N/Nc2ccc(Cl)c(F)c2)no1`, for which the IC50 in series [2] (read-out: IC50) stood at 4.3 µM. For the same compound, the Ratio IC50 in series [1] is 7.4.

For the compound `CC(C)(C)c1cc(C(=O)/C(C#N)=N/Nc2ccc(Cl)c(C(F)(F)F)c2)no1`, the IC50 in series [4] came to 9.7 µM.

Turning to `N#C/C(=N\Nc1cc(Cl)cc(Cl)c1)C(=O)c1cc(C2CCCCC2)on1`, the IC50 in series [4] came out at 2.6 µM.

For `CC(C)(C)c1cc(C(=O)/C(C#N)=N/Nc2cc(F)cc(F)c2)no1`, in series [2] (read-out: IC50), the IC50 turned out to be 5.3 µM. In addition, in series [1], the Ratio IC50 came to 6.

Consider `N#C/C(=N\Nc1cccc(Cl)c1)C(=O)c1cc(-c2ccccc2)on1`, for which the IC50 entry in series [2] is listed as “Not Active”.

`CC(C)(C)c1cc(C(=O)/C(C#N)=N/Nc2cc(C(F)(F)F)cc(C(F)(F)F)c2)no1`: the values for the IC50 in series [2] (read-out: IC50) and in series [4] were 6.4 µM and 5.7 µM, respectively. Further, in series [5], the solubility was determined as 0.968 mM (≈ 418 µg/mL). The same compound came in with a solubility at 24 h in series [6] greater than 347 mM.

On to `CC(=O)c1cccc(N/N=C(\C#N)C(=O)c2cc(C(C)(C)C)on2)c1`, for which the IC50 result in series [2] is “Not Active”.

For the compound `N#C/C(=N\Nc1cc(Cl)c(Cl)c(Cl)c1)C(=O)c1cc(C2CCCCC2)on1`, in series [4], the IC50 turned out to be 4 µM. This compound also showed a solubility in series [5] of 0.0237 mM (≈ 10.1 µg/mL). The solubility at 24 h in series [6] amounted to 8.5 mM (≈ 3620 µg/mL).

For the compound `CC(C)(C)c1cc(C(=O)/C(C#N)=N/Nc2cc(Cl)cc(Cl)c2)no1`, in series [1], the Ratio IC50 turned out to be 16.8.

Turning to `CC(C)(C)c1cc(C(=O)/C(C#N)=N/Nc2ccc(C(F)(F)F)c(Cl)c2)no1`, the IC50 in series [4] was 4.3 µM.

For the compound `CC(C)(C)c1cc(C(=O)/C(C#N)=N/Nc2cc(Cl)cc(C(F)(F)F)c2)no1`, the IC50 in series [2] (read-out: IC50) was 1.6 µM; in series [4], 5.7 µM. This compound also registered a solubility at 24 h in series [6] of 36.6 mM (≈ 14600 µg/mL).

In the case of `CC(C)(C)c1cc(C(=O)/C(C#N)=N/Nc2cc(F)cc(Cl)c2)no1`, the IC50 in series [2] (read-out: IC50) came out at 2.5 µM; in series [4], 11.6 µM. Besides, the Ratio IC50 in series [1] came out at 12.8.

With `N#C/C(=N\Nc1cc(Cl)c(Cl)c(Cl)c1)C(=O)c1cc(-c2ccccc2)on1`, in series [2], the IC50 entry is “Not Active”.

With `COc1cccc(N/N=C(\C#N)C(=O)c2cc(C(C)(C)C)on2)c1`, the IC50 result in series [2] is listed as “Not Active”.

On to `N#C/C(=N\Nc1cc(Cl)c(Cl)c(Cl)c1)C(=O)c1cc(C2CC2)on1`, for which the IC50 in series [4] amounted to 4.1 µM.

Regarding `CC(C)(C)c1cc(C(=O)Nc2cccc(Cl)c2)no1`, in series [2], the IC50 result is “Not Active”.
